Laboratory results from ChEMBL document CHEMBL1131532, “Synthesis and structure-activity relationships of carboxyflavones as structurally rigid CysLT1 (LTD4) receptor antagonists” (J Med Chem, 1998).

Columns and labels:
[1] = molecular target: T1, Cysteinyl leukotriene receptor 1 (Cavia porcellus) (UniProt Q2NNR5); assay: In vitro inhibition of [3H]LTD4 binding to CysLT1 receptors on guinea pig lung membranes.; format: tissue-based; set-up: concentration or dose not given beside the values; conditions: concentration not given here
T1 sequence (whole entry): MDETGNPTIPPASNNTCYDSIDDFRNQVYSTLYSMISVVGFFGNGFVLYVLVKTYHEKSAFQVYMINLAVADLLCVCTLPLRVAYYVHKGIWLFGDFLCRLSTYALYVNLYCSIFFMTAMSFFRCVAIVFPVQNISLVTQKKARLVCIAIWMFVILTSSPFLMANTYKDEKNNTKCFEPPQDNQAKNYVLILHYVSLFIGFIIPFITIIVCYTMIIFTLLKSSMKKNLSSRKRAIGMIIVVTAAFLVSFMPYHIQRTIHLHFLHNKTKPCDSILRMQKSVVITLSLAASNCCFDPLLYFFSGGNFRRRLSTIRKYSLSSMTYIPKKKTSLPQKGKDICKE
Method in brief: (§1)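 Guinea pig lung membrane fractions (about 170 µg/mL) with 0.2 nM [3H]LTD4 and test compound in 10 mM PIPES buffer, pH 7.5 (10 mM CaCl2, 10 mM MgCl2, 50 mM NaCl, 2 mM cysteine, 2 mM glycine), 30 min at 22 °C. Stopped with ice-cold Tris-HCl/NaCl, vacuum-filtered, filter radioactivity counted. Means ± SD of three determinations. Percent inhibition taken at 10^-5 M where no KD obtained.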

[2] = molecular target: T2, Cysteinyl leukotriene receptor 1 (Cavia porcellus, UniProt Q2NNR5); assay: In vitro affinity for CysLT1 receptors on guinea pig lung membranes, measured by displacement of [3H]LTD4.; format: tissue-based
T2 sequence (Q2NNR5 whole entry): T1 sequence (whole entry)
Method in brief: as §1, with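 “determinations.” for “determinations. Percent inhibition taken at 10^-5 M where no KD obtained.”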

Cavia porcellus = organism: Cavia porcellus; assay: Ex vivo inhibition of LTD4 induced contraction of guinea pig ileum.; format: functional
Method in brief: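 Ileum segments (2 cm) from male guinea pigs, mounted open-lumen on a transducer. Compounds in DMSO, 10^-5 to 3.0 × 10^-9 M, preincubated 30 min, then contraction evoked by 10^-8 M LTD4. Indomethacin (10^-6 M) added to the bath 10 min before LTD4.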

SMILES | inhibition [1] | Kd [2] | IC50 (Cavia porcellus)
O=C(O)c1ccc2oc(-c3ccc(OCc4ccccc4)cc3)cc(=O)c2c1 | 23% |  | 
CCOC(=O)c1cccc2c(=O)cc(-c3cccc(OCc4ccc5ccccc5n4)c3)oc12 | 38% |  | 
O=C(O)c1cccc2c(=O)cc(-c3ccc(OCc4ccccc4)cc3)oc12 |  | 55000 nM | 
O=c1cc(-c2cccc(/C=C/c3ccc4ccccc4n3)c2)oc2c(-c3nn[nH]n3)cc(Cl)cc12 |  | 11000 nM | 
O=C(O)c1cccc2c(=O)cc(-c3cccc(/C=C/c4ccc5ccccc5n4)c3)oc12 |  | 17 nM | 42 nM
Cc1cc(C(=O)O)c2oc(-c3cccc(/C=C/c4ccc5ccccc5n4)c3)cc(=O)c2c1 |  |  | 28 nM
O=C(O)c1cc(Br)cc2c(=O)cc(-c3cccc(OCc4ccc5ccccc5n4)c3)oc12 |  |  | 61 nM
O=C(O)c1cc(Br)cc2c(=O)cc(-c3cccc(/C=C/c4ccc5ccccc5n4)c3)oc12 |  |  | 100 nM
O=C(O)c1cccc2c(=O)cc(-c3ccc(OCc4ccc5ccccc5c4)cc3)oc12 | 32% |  | 
CCOC(=O)c1cccc2c(=O)cc(-c3ccc(OCc4ccc5ccccc5n4)cc3)oc12 | 32% |  | 
N#Cc1cc(Cl)cc2c(=O)cc(-c3cccc(/C=C/c4ccc5ccccc5n4)c3)oc12 | 0% |  | 
O=C(O)c1cc(Cl)cc2c(=O)cc(-c3cccc(/C=C/c4ccc5ccccc5n4)c3)oc12 |  |  | 15 nM
O=C(O)c1cccc2c(=O)cc(-c3cccc(OCc4ccccc4)c3)oc12 | 50% |  | 
O=C(O)c1ccc2c(=O)cc(-c3cccc(/C=C/c4ccc5ccccc5n4)c3)oc2c1 |  | 1730 nM | 
O=C(O)c1ccc2oc(-c3ccc(/C=C/c4ccc5ccccc5n4)cc3)cc(=O)c2c1 | 28% |  | 
